Laboratory results published in ChEMBL document CHEMBL3580599, “Synthesis and Biological Evaluation of Novel Homoisoflavonoids for Retinal Neovascularization” (J Med Chem, 2015).

System: not listed separately
Experiment: Growth inhibition of human 92-1 cells assessed as reduction in cell number after 48 hrs by alamarBlue based fluorescence assay
Format: functional
Conditions: not given
How it was run: (§1)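 Cells (2,500 per well in growth medium) were allowed 24 h, then exposed 48 h to compound over 0.5 nM–500 μM. alamarBlue was added and fluorescence read 4 h later (ex 560/em 590 nm). Dose-response curves were fitted relative to DMSO control; compounds not reducing cell number ≥50% at the top concentration were reported as GI50 >100 μM.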
In the case of `COc1ccc(CC2COc3cc(OC)c(OC)c(OC)c3C2=O)cc1OC(=O)[C@H](Cc1ccc(OCc2ccccc2)cc1)NC(=O)OC(C)(C)C` (stereo partly specified), the GI50 is reported as > 100 µM. `COc1ccc(CC2COc3cc(OC)c(OC)c(OC)c3C2=O)cc1NC(=O)[C@H](Cc1ccccc1)NC(=O)OC(C)(C)C` (stereo partly specified) gave a GI50 of 3.1 µM. With `COc1ccc(CC2COc3cc(OC)c(OC)c(OC)c3C2=O)cc1OC(=O)[C@H](CCc1ccccc1)NC(=O)OC(C)(C)C` (stereo partly specified) the GI50 was > 100 µM. For `COc1ccc(CC2COc3cc(OC)c(OC)c(OC)c3C2=O)cc1N` (stereo unspecified), the GI50 was > 100 µM. Molecule `COc1cc(/C=C2\COc3cc(OC)c(OC)c(OC)c3C2=O)ccc1O` has a GI50 of 26 µM. In the case of `COc1ccc(CC2COc3cc(OC)c(OC)c(OC)c3C2=O)cc1C(=O)O` (stereo unspecified), the GI50 is reported as > 100 µM. In the case of `COc1ccc(CC2COc3cc(OC)c(OC)c(OC)c3C2=O)cc1O` (stereo unspecified), the GI50 is reported as > 100 µM. With `COc1ccc(CC2COc3cc(O)c(OC)c(OC)c3C2=O)cc1O` (stereo unspecified) the GI50 was > 100 µM. In the case of `COc1ccc(CC2COc3cc(OC)c(OC)c(OC)c3C2=O)cc1OC(=O)CCc1ccccc1` (stereo unspecified), the GI50 is reported as > 100 µM. In the case of `COc1cc(OC)c2c(c1)OC/C(=C\c1ccc(OC)c(O)c1)C2=O`, the GI50 is reported as > 100 µM. In the case of `C=CCOc1cc(/C=C2\COc3cc(OC)c(OC)c(OC)c3C2=O)ccc1OC`, the GI50 is reported as 1.1 µM. With `COc1cc(OC)c2c(c1)OCC(Cc1ccc(OC)c(O)c1)C2=O` (stereo unspecified) the GI50 was > 100 µM. For `COc1cc2c(c(OC)c1OC)C(=O)C(Cc1ccccc1)CO2` (stereo unspecified), the GI50 was > 100 µM. In the case of `COc1ccc(CC2COc3cc(OC)c(OC)c(OC)c3C2=O)cc1OC(=O)[C@H](CC(C)C)NC(=O)OC(C)(C)C` (stereo partly specified), the GI50 is reported as > 100 µM. With `COc1ccc(CC2COc3cc(OC)c(OC)c(OC)c3C2=O)cc1OC(=O)/C=C/c1ccccc1` (stereo unspecified) the GI50 was > 100 µM. For `COc1ccc(CC2COc3cc(OC)c(OC)c(OC)c3C2=O)cc1OC(=O)c1ccccc1` (stereo unspecified), the GI50 was > 100 µM. For `COc1ccc(CC2COc3cc(OC)c(OC)c(OC)c3C2=O)cc1OCc1ccccc1` (stereo unspecified), the GI50 was 61 µM. In the case of `CC[C@H](C)[C@H](NC(=O)OC(C)(C)C)C(=O)Oc1cc(CC2COc3cc(OC)c(OC)c(OC)c3C2=O)ccc1OC` (stereo partly specified), the GI50 is reported as > 100 µM. For `COc1ccc(CC2COc3cc(OC)c(OC)c(O)c3C2=O)cc1O` (stereo unspecified), the GI50 was > 100 µM.

System: not listed separately
Experiment: Growth inhibition of human HREC cells assessed as reduction in cell number after 48 hrs by alamarBlue based fluorescence assay
Format: functional
Conditions: not given
How it was run: as §1
Molecule `COc1ccc(CC2COc3cc(OC)c(OC)c(OC)c3C2=O)cc1OC(=O)[C@H](Cc1ccc(OCc2ccccc2)cc1)NC(=O)OC(C)(C)C` (stereo partly specified) has a GI50 of 0.51 µM. Work on `COc1ccc(CC2COc3cc(OC)c(OC)c(OC)c3C2=O)cc1NC(=O)[C@H](Cc1ccccc1)NC(=O)OC(C)(C)C` (stereo partly specified) yielded a GI50 of 22 µM. Molecule `COc1ccc(CC2COc3cc(OC)c(OC)c(OC)c3C2=O)cc1OC(=O)[C@H](CCc1ccccc1)NC(=O)OC(C)(C)C` (stereo partly specified) has a GI50 of 0.17 µM. For `COc1ccc(CC2COc3cc(OC)c(OC)c(OC)c3C2=O)cc1N` (stereo unspecified), the GI50 was 1.1 µM. For `COc1cc(/C=C2\COc3cc(OC)c(OC)c(OC)c3C2=O)ccc1O`, the GI50 was 3.3 µM. With `COc1ccc(CC2COc3cc(OC)c(OC)c(OC)c3C2=O)cc1C(=O)O` (stereo unspecified) the GI50 was > 100 µM. With `COc1ccc(CC2COc3cc(OC)c(OC)c(OC)c3C2=O)cc1O` (stereo unspecified) the GI50 was 2 µM. In the case of `COc1ccc(CC2COc3cc(O)c(OC)c(OC)c3C2=O)cc1O` (stereo unspecified), the GI50 is reported as > 100 µM. `COc1ccc(CC2COc3cc(OC)c(OC)c(OC)c3C2=O)cc1OC(=O)CCc1ccccc1` (stereo unspecified) showed a GI50 of 0.22 µM. `COc1cc(OC)c2c(c1)OC/C(=C\c1ccc(OC)c(O)c1)C2=O` showed a GI50 of 42 µM. `C=CCOc1cc(/C=C2\COc3cc(OC)c(OC)c(OC)c3C2=O)ccc1OC` gave a GI50 of 3.9 µM. For `COc1cc(OC)c2c(c1)OCC(Cc1ccc(OC)c(O)c1)C2=O` (stereo unspecified), the GI50 was 1.6 µM. In the case of `COc1cc2c(c(OC)c1OC)C(=O)C(Cc1ccccc1)CO2` (stereo unspecified), the GI50 is reported as > 100 µM. `COc1ccc(CC2COc3cc(OC)c(OC)c(OC)c3C2=O)cc1OC(=O)[C@H](CC(C)C)NC(=O)OC(C)(C)C` (stereo partly specified) showed a GI50 of 0.13 µM. With `COc1ccc(CC2COc3cc(OC)c(OC)c(OC)c3C2=O)cc1OC(=O)/C=C/c1ccccc1` (stereo unspecified) the GI50 was 0.17 µM. `COc1ccc(CC2COc3cc(OC)c(OC)c(OC)c3C2=O)cc1OC(=O)c1ccccc1` (stereo unspecified) gave a GI50 of 0.65 µM. For `COc1ccc(CC2COc3cc(OC)c(OC)c(OC)c3C2=O)cc1OCc1ccccc1` (stereo unspecified), the GI50 was 22 µM. With `CC[C@H](C)[C@H](NC(=O)OC(C)(C)C)C(=O)Oc1cc(CC2COc3cc(OC)c(OC)c(OC)c3C2=O)ccc1OC` (stereo partly specified) the GI50 was 3.1 µM. For `COc1ccc(CC2COc3cc(OC)c(OC)c(O)c3C2=O)cc1O` (stereo unspecified), the GI50 was > 100 µM.

System: Y79
Experiment: Growth inhibition of human Y79 cells assessed as reduction in cell number after 48 hrs by alamarBlue based fluorescence assay
Format: functional
Conditions: Y79, 48 h
How it was run: as §1
For `COc1ccc(CC2COc3cc(OC)c(OC)c(OC)c3C2=O)cc1OC(=O)[C@H](Cc1ccc(OCc2ccccc2)cc1)NC(=O)OC(C)(C)C` (stereo partly specified), the GI50 was > 100 µM. Work on `COc1ccc(CC2COc3cc(OC)c(OC)c(OC)c3C2=O)cc1NC(=O)[C@H](Cc1ccccc1)NC(=O)OC(C)(C)C` (stereo partly specified) yielded a GI50 of 4.7 µM. For `COc1ccc(CC2COc3cc(OC)c(OC)c(OC)c3C2=O)cc1OC(=O)[C@H](CCc1ccccc1)NC(=O)OC(C)(C)C` (stereo partly specified), the GI50 was > 100 µM. For `COc1ccc(CC2COc3cc(OC)c(OC)c(OC)c3C2=O)cc1N` (stereo unspecified), the GI50 was > 100 µM. For `COc1cc(/C=C2\COc3cc(OC)c(OC)c(OC)c3C2=O)ccc1O`, the GI50 was 5.2 µM. In the case of `COc1ccc(CC2COc3cc(OC)c(OC)c(OC)c3C2=O)cc1C(=O)O` (stereo unspecified), the GI50 is reported as > 100 µM. For `COc1ccc(CC2COc3cc(OC)c(OC)c(OC)c3C2=O)cc1O` (stereo unspecified), the GI50 was > 100 µM. With `COc1ccc(CC2COc3cc(O)c(OC)c(OC)c3C2=O)cc1O` (stereo unspecified) the GI50 was > 100 µM. In the case of `COc1ccc(CC2COc3cc(OC)c(OC)c(OC)c3C2=O)cc1OC(=O)CCc1ccccc1` (stereo unspecified), the GI50 is reported as > 100 µM. For `COc1cc(OC)c2c(c1)OC/C(=C\c1ccc(OC)c(O)c1)C2=O`, the GI50 was 14 µM. `C=CCOc1cc(/C=C2\COc3cc(OC)c(OC)c(OC)c3C2=O)ccc1OC` showed a GI50 of 2.8 µM. `COc1cc(OC)c2c(c1)OCC(Cc1ccc(OC)c(O)c1)C2=O` (stereo unspecified) gave a GI50 of 4.2 µM. For `COc1cc2c(c(OC)c1OC)C(=O)C(Cc1ccccc1)CO2` (stereo unspecified), the GI50 was > 100 µM. With `COc1ccc(CC2COc3cc(OC)c(OC)c(OC)c3C2=O)cc1OC(=O)[C@H](CC(C)C)NC(=O)OC(C)(C)C` (stereo partly specified) the GI50 was > 100 µM. In the case of `COc1ccc(CC2COc3cc(OC)c(OC)c(OC)c3C2=O)cc1OC(=O)/C=C/c1ccccc1` (stereo unspecified), the GI50 is reported as > 100 µM. In the case of `COc1ccc(CC2COc3cc(OC)c(OC)c(OC)c3C2=O)cc1OC(=O)c1ccccc1` (stereo unspecified), the GI50 is reported as > 100 µM. `COc1ccc(CC2COc3cc(OC)c(OC)c(OC)c3C2=O)cc1OCc1ccccc1` (stereo unspecified) gave a GI50 of 20 µM. Work on `CC[C@H](C)[C@H](NC(=O)OC(C)(C)C)C(=O)Oc1cc(CC2COc3cc(OC)c(OC)c(OC)c3C2=O)ccc1OC` (stereo partly specified) yielded a GI50 of 24 µM. In the case of `COc1ccc(CC2COc3cc(OC)c(OC)c(O)c3C2=O)cc1O` (stereo unspecified), the GI50 is reported as > 100 µM.

System: not listed separately
Experiment: Growth inhibition of human HUVEC cells assessed as reduction in cell number after 48 hrs by alamarBlue based fluorescence assay
Conditions: not given
How it was run: as §1
With `COc1ccc(CC2COc3cc(OC)c(OC)c(OC)c3C2=O)cc1OC(=O)[C@H](Cc1ccc(OCc2ccccc2)cc1)NC(=O)OC(C)(C)C` (stereo partly specified) the GI50 at 48 h was > 100 µM. For `COc1ccc(CC2COc3cc(OC)c(OC)c(OC)c3C2=O)cc1NC(=O)[C@H](Cc1ccccc1)NC(=O)OC(C)(C)C` (stereo partly specified), the GI50 at 48 h was 8.6 µM. In the case of `COc1ccc(CC2COc3cc(OC)c(OC)c(OC)c3C2=O)cc1OC(=O)[C@H](CCc1ccccc1)NC(=O)OC(C)(C)C` (stereo partly specified), the GI50 at 48 h is reported as > 100 µM. Molecule `COc1ccc(CC2COc3cc(OC)c(OC)c(OC)c3C2=O)cc1N` (stereo unspecified) has a GI50 at 48 h of 0.51 µM. With `COc1cc(/C=C2\COc3cc(OC)c(OC)c(OC)c3C2=O)ccc1O` the GI50 at 48 h was 6.2 µM. Molecule `COc1ccc(CC2COc3cc(OC)c(OC)c(OC)c3C2=O)cc1C(=O)O` (stereo unspecified) has a GI50 at 48 h of 92 µM. `COc1ccc(CC2COc3cc(OC)c(OC)c(OC)c3C2=O)cc1O` (stereo unspecified) showed a GI50 at 48 h of 12 µM. For `COc1ccc(CC2COc3cc(O)c(OC)c(OC)c3C2=O)cc1O` (stereo unspecified), the GI50 at 48 h was > 100 µM. Molecule `COc1ccc(CC2COc3cc(OC)c(OC)c(OC)c3C2=O)cc1OC(=O)CCc1ccccc1` (stereo unspecified) has a GI50 at 48 h of 38 µM. `COc1cc(OC)c2c(c1)OC/C(=C\c1ccc(OC)c(O)c1)C2=O` gave a GI50 at 48 h of 15 µM. With `C=CCOc1cc(/C=C2\COc3cc(OC)c(OC)c(OC)c3C2=O)ccc1OC` the GI50 at 48 h was 12 µM. For `COc1cc(OC)c2c(c1)OCC(Cc1ccc(OC)c(O)c1)C2=O` (stereo unspecified), the GI50 at 48 h was 2.5 µM. With `COc1cc2c(c(OC)c1OC)C(=O)C(Cc1ccccc1)CO2` (stereo unspecified) the GI50 at 48 h was > 100 µM. In the case of `COc1ccc(CC2COc3cc(OC)c(OC)c(OC)c3C2=O)cc1OC(=O)[C@H](CC(C)C)NC(=O)OC(C)(C)C` (stereo partly specified), the GI50 at 48 h is reported as > 100 µM. For `COc1ccc(CC2COc3cc(OC)c(OC)c(OC)c3C2=O)cc1OC(=O)/C=C/c1ccccc1` (stereo unspecified), the GI50 at 48 h was > 100 µM. With `COc1ccc(CC2COc3cc(OC)c(OC)c(OC)c3C2=O)cc1OC(=O)c1ccccc1` (stereo unspecified) the GI50 at 48 h was > 100 µM. With `COc1ccc(CC2COc3cc(OC)c(OC)c(OC)c3C2=O)cc1OCc1ccccc1` (stereo unspecified) the GI50 at 48 h was > 100 µM. In the case of `CC[C@H](C)[C@H](NC(=O)OC(C)(C)C)C(=O)Oc1cc(CC2COc3cc(OC)c(OC)c(OC)c3C2=O)ccc1OC` (stereo partly specified), the GI50 at 48 h is reported as > 100 µM. Molecule `COc1ccc(CC2COc3cc(OC)c(OC)c(O)c3C2=O)cc1O` (stereo unspecified) has a GI50 at 48 h of 44 µM.
